Assay results from different studies.
Each line is one published result; the experiments were not run side by side.
EGFR del752-759: Epidermal growth factor receptor (EGFR, Homo sapiens, UniProt P00533, del752-759)
EGFR del747-750/T751S: Epidermal growth factor receptor (EGFR, Homo sapiens, UniProt P00533, del747-750/T751S)
EGFR G719C: Epidermal growth factor receptor (EGFR, Homo sapiens, UniProt P00533, G719C)
EGFR L858R: Epidermal growth factor receptor (EGFR, Homo sapiens, UniProt P00533, L858R)
EGFR del747-752/P753S: Epidermal growth factor receptor (EGFR, Homo sapiens, UniProt P00533, del747-752/P753S)
EGFR G719S: Epidermal growth factor receptor (EGFR, Homo sapiens, UniProt P00533, G719S)
EGFR L858R/T790M: Epidermal growth factor receptor (EGFR, Homo sapiens, UniProt P00533, L858R/T790M)
EGFR T790M: Epidermal growth factor receptor (EGFR, Homo sapiens, UniProt P00533, T790M)

Nc1ncc2c(n1)-c1c([nH]c3ccc(C#CC4CC4)cc13)CCCC2  remaining binding (EGFR del752-759; binding; competition with immobilised ligand; 1 µM): 100%
Cc1cnc(Nc2ccc(C(=O)N3CCC(N4CCCC4)CC3)cc2)nc1-c1cc2ccccc2s1  remaining binding (EGFR del747-750/T751S; binding; competition with immobilised ligand; 1 µM): 97%
COc1cnc(Nc2cccc(S(N)(=O)=O)c2)nc1N1CCN(c2ccccc2)CC1  remaining binding (EGFR G719C; binding; competition with immobilised ligand; 1 µM): 100%
O=C(c1ccc(Nc2ncc(Cl)c(-c3cc4ccccc4s3)n2)cc1)N1CCC(N2CCCC2)CC1  remaining binding (EGFR G719C; binding; competition with immobilised ligand; 1 µM): 88%
CNC(=O)[C@@H]1CC[C@@H](n2c(-c3ccc4cnccc4c3)nc3ccc(C(=O)NCc4cccc(C(N)=O)c4)cc32)C1  remaining binding (Epidermal growth factor receptor (EGFR, Homo sapiens, UniProt P00533, del746-750); binding; competition with immobilised ligand; 1 µM): 90%
O=C(N1CCS(=O)(=O)CC1)N1C[C@H](c2ccc(OC(F)(F)F)cc2)C[C@H](c2nc(C3CC3)no2)C1  remaining binding (EGFR L858R; cell-free assay; competition with immobilised ligand; 1 µM): 100%
O=C(NCCCN1CCOCC1)c1ccc(Nc2nccc(-c3cc4ccccc4s3)n2)cc1  remaining binding (EGFR del752-759; binding; competition with immobilised ligand; 1 µM): 100%
c1cncc(-c2cccc(Nc3nccc(NC4CCCCC4)n3)c2)c1  remaining binding (EGFR del747-752/P753S; binding; competition with immobilised ligand; 10 µM): 42%
CN(C)c1ncc(F)c(-c2cnn3ncccc23)n1  remaining binding (EGFR del752-759; binding; 1 µM): 100%
COc1cnc(Nc2cccc(S(N)(=O)=O)c2)nc1N1CCN(c2ccccc2)C(=O)C1  remaining binding (EGFR G719S; binding; competition with immobilised ligand; 1 µM): 100%
CN1CCN(c2ccc(Nc3nccc(-c4cccc([N+](=O)[O-])c4)n3)cc2C(F)(F)F)CC1  remaining binding (EGFR L858R/T790M; binding; 10 µM): 29%
O=C(NC[C@@H]1[C@H]2CN(C(=O)OCc3cc(C(F)(F)F)cc(C(F)(F)F)c3)C[C@@H]12)c1ccc2[nH]nnc2c1  remaining binding (EGFR L858R; cell-free assay; competition with immobilised ligand; 1 µM): 100%
CN(C)c1nccc(-c2cnn3ncccc23)n1  remaining binding (EGFR G719C; binding; 1 µM): 100%
Cc1nc(N2CC[C@@H](O)C2)ncc1-c1cc(C(F)(F)F)cc2[nH]ncc12  remaining binding (EGFR del752-759; cell-free assay; competition with immobilised ligand; 1 µM): 99%
O=C(c1ccc(Nc2ncc(Cl)c(-c3ccc(Cl)s3)n2)cc1)N1CCC(N2CCCC2)CC1  remaining binding (Epidermal growth factor receptor (EGFR, Homo sapiens, UniProt P00533, L861Q); binding; competition with immobilised ligand; 1 µM): 100%
CC(=O)Nc1c(C(C)=O)c(=O)n(C)c2nc(-c3ccc(Cl)cc3Cl)c(-c3ccc(Cl)cc3)cc12  remaining binding (EGFR del747-750/T751S; cell-free assay; competition with immobilised ligand; 1 µM): 100%
Cc1cnn2ncc(-c3ccnc(N(C)C)n3)c2c1  remaining binding (Epidermal growth factor receptor (EGFR, Homo sapiens, UniProt P00533); binding; 1 µM): 75%
O=C(Nc1c[nH]nc1C(=O)NC1CCNCC1)c1cc(F)cc(F)c1  remaining binding (EGFR L858R/T790M; binding; competition with immobilised ligand; 1 µM): 100%
CC1CCCN1c1nccc(-c2cnn3ncccc23)n1 (stereo not drawn)  remaining binding (EGFR L858R; binding; 1 µM): 100%
COc1ncc2cc3ccccc3nc2c1C#N  remaining binding (EGFR L858R; cell-free assay; competition with immobilised ligand; 5 µM): 99%
O=C(c1ccc(Nc2nccc(-c3cc4ccccc4s3)n2)cc1)N1CCC(N2CCCC2)CC1  remaining binding (EGFR L858R; binding; competition with immobilised ligand; 1 µM): 100%
O=C(NCC1CCOCC1)c1n[nH]cc1NC(=O)c1c(F)cccc1F  remaining binding (EGFR T790M; binding; competition with immobilised ligand; 1 µM): 93%
C[C@H](c1ccnc(Nc2nc3ccc(-c4cc(N(C)C)ncn4)cc3[nH]2)c1)N1CCN(C(=O)CC(F)(F)F)CC1  remaining binding (EGFR del747-752/P753S; cell-free assay; competition with immobilised ligand; 0.1 µM): 69%
CCN1CCN(Cc2ccc(C(=O)Nc3ccc(C)c(Oc4ccc5c(c4)CC(=O)N5)c3)cc2C(F)(F)F)CC1  remaining binding (Epidermal growth factor receptor (EGFR, Homo sapiens, UniProt P00533, A750P/del747-749); binding; competition with immobilised ligand; 1 µM): 100%
NS(=O)(=O)c1cc(NC(=O)Cc2ccccc2)ccc1Oc1cccc(Cl)c1  remaining binding (EGFR L858R/T790M; cell-free assay; competition with immobilised ligand; 1 µM): 75%
C[C@@H]1CCN(c2nccc(-c3cnn4ncccc34)n2)C1  remaining binding (EGFR G719S; binding; 1 µM): 74%
CO[C@@H](C)c1c(Nc2ccc([C@H](N(C)C(=O)C3CCS(=O)(=O)CC3)C(F)(F)F)cc2)cnc2cc(Cl)nn12  remaining binding (EGFR T790M; cell-free assay; competition with immobilised ligand; 1 µM): 90%
O=C(NCCCN1CCOCC1)c1ccc(Nc2ncc(Cl)c(-c3ccc(Cl)s3)n2)cc1  remaining binding (EGFR del747-750/T751S; binding; competition with immobilised ligand; 1 µM): 100%
Cn1nc(C(F)(F)F)cc1-c1cnc(N2CCc3cc(S(=O)(=O)Nc4c(F)cc(Cl)cc4F)cc(N4CCCC4=O)c32)nc1  remaining binding (EGFR del747-752/P753S; cell-free assay; competition with immobilised ligand; 1 µM): 100%
N[C@H]1CCN(c2nccc(-c3cnn4ncccc34)n2)C1  remaining binding (EGFR L858R/T790M; binding; 1 µM): 89%
